Consider 28 molecules from ChEMBL document CHEMBL3351654, “Synthesis, biological evaluation, and 3D QSAR study of 2-methyl-4-oxo-3-oxetanylcarbamic acid esters as N-acylethanolamine acid amidase (NAAA) inhibitors” (J Med Chem, 2014).

The structures appear in SMILES notation.

The first assay deals with T1, N-acylethanolamine-hydrolyzing acid amidase (Rattus norvegicus, UniProt Q5KTC7).
T1 sequence (Q5KTC7 whole entry): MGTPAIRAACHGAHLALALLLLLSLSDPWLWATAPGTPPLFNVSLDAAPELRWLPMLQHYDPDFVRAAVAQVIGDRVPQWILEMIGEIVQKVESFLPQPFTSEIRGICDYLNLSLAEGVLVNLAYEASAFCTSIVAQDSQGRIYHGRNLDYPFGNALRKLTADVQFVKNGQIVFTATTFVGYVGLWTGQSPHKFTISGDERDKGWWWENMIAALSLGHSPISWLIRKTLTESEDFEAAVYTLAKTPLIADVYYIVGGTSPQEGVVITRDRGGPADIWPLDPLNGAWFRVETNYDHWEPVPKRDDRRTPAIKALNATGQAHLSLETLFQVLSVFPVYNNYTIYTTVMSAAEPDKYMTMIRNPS
Kind of assay: Inhibition of NAAA in Sprague-Dawley rat lung assessed as inhibition of hydrolysis of 10-cis-heptadecenoylethanolamide by UPLC/MS method. The settings on record: read-out: IC50. In short, it runs like this: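 Native NAAA enzyme prepared from rat lungs, not a recombinant construct. The substrate, 10-cis-heptadecenoylethanolamide, is an unnatural fatty acid ethanolamide. Inhibition of its hydrolysis was measured, and the median inhibitory concentration (IC50) was reported.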
With `C[C@@H]1OC(=O)[C@@H]1NC(=O)OCc1ccccc1`, the IC50 was determined as 2.09 µM.

Consider `C[C@@H]1OC(=O)[C@@H]1NC(=O)OC(C)(C)C`, for which the IC50 came out at 6.35 µM.

In the case of `CCCCCOC(=O)N[C@H]1C(=O)O[C@H]1C`, the IC50 worked out at 0.76 µM.

In the case of `C[C@@H]1OC(=O)[C@@H]1NC(=O)OCCCCCc1ccc(F)cc1`, the IC50 worked out at 0.24 µM.

Regarding `C[C@@H]1OC(=O)[C@@H]1NC(=O)OCCCCCl`, the IC50 was 0.288 µM.

For `CCCCC1(OC(=O)N[C@H]2C(=O)O[C@H]2C)COC1`, the IC50 worked out at 3.76 µM.

As for `C[C@@H]1OC(=O)[C@@H]1NC(=O)OC1(CCCCc2ccccc2)COC1`, the IC50 amounted to 0.52 µM.

Consider `C[C@@H]1OC(=O)[C@@H]1NC(=O)OCCCCCCCc1ccccc1`, for which the IC50 is 0.039 µM.

As for `C[C@@H]1OC(=O)[C@@H]1NC(=O)OCC#Cc1ccccc1`, the IC50 was 0.02 µM.

As for `C[C@@H]1OC(=O)[C@@H]1NC(=O)OCc1ccc(-c2ccsc2)cc1`, the IC50 was found to be 0.022 µM.

With `C[C@@H]1OC(=O)[C@@H]1NC(=O)OCc1ccc(C2CCCCC2)cc1`, the IC50 worked out at 0.007 µM.

Turning to `C[C@@H]1OC(=O)[C@@H]1NC(=O)OCc1ccc(-c2ccc(F)cc2)cc1`, the IC50 worked out at 0.011 µM.

As for `Cc1ccc(-c2ccc(COC(=O)N[C@H]3C(=O)O[C@H]3C)cc2)cc1`, the IC50 came to 0.029 µM.

For `C[C@@H]1OC(=O)[C@@H]1NC(=O)OCc1ccc(-c2ccc(C(F)(F)F)cc2)cc1`, the IC50 came out at 0.036 µM.

Turning to `C[C@@H]1OC(=O)[C@@H]1NC(=O)OCc1ccc(OC2CCCCC2)cc1`, the IC50 was found to be 0.023 µM.

As to `C[C@@H]1OC(=O)[C@@H]1NC(=O)OCc1ccc2c(c1)OCO2`, the IC50 is 0.176 µM.

Regarding `CCCCc1ccc(COC(=O)N[C@H]2C(=O)O[C@H]2C)cc1`, the IC50 is 0.015 µM.

With `C[C@@H]1OC(=O)[C@@H]1NC(=O)OCc1ccc(C(C)(C)C)cc1`, the IC50 was 0.022 µM.

As for `C[C@@H]1OC(=O)[C@@H]1NC(=O)OCc1ccc(-c2sccc2Br)cc1`, the IC50 was determined as 0.028 µM.

In the case of `Cc1ccc2sc(COC(=O)N[C@H]3C(=O)O[C@H]3C)cc2c1`, the IC50 was 0.013 µM.

On to `CCCCCCCC#CCOC(=O)N[C@H]1C(=O)O[C@H]1C`, for which the IC50 was 0.077 µM.

Staying with this assay, now noted: read-out: pIC50 (converted).
As to `C[C@@H]1OC(=O)[C@@H]1NC(=O)OCCCCCc1ccccc1`, the IC50 was 0.0525 µM.

As to `C[C@@H]1OC(=O)[C@@H]1NC(=O)OC(C)(C)CCCCc1ccccc1`, the IC50 is 0.316 µM.

As for `C[C@@H]1OC(=O)[C@@H]1NC(=O)OCc1ccc(-c2ccccc2)cc1`, the IC50 was 0.00724 µM.

In the case of `C[C@@H]1OC(=O)[C@@H]1NC(=O)OCCCc1ccccc1`, the IC50 was 0.0851 µM.

For the molecule `CCCCCCCOC(=O)N[C@H]1C(=O)O[C@H]1C`, the IC50 is 0.0447 µM.

Turning to `C[C@@H]1OC(=O)[C@@H]1NC(=O)OCCCOCc1ccccc1`, the IC50 is 0.0513 µM.

As to `C[C@@H]1OC(=O)[C@@H]1NC(=O)OCCOCCc1ccccc1`, the IC50 is 0.148 µM.

In the case of `C[C@@H]1OC(=O)[C@@H]1NC(=O)OCc1ccc(-c2ccsc2)cc1`, the IC50 was 0.0209 µM.
